{"data": "Published values pooled from the literature", "SLCO1B3": "Solute carrier organic anion transporter family member 1B3 (SLCO1B3, Homo sapiens, UniProt Q9NPD5)", "note": "pIC50: −log10 of the molar value."}
{"SMILES": "c1cnc2ccc(Nc3nc(NC4CC4)c4nc[nH]c4n3)cc2c1", "test system": "human, plasma", "setting": "oral, 50 mg/m², patients", "endpoint": "CL/F", "result": "191 L/h"}
{"SMILES": "COc1cc(C(=O)NC2CCN(C)CC2)c(F)cc1Nc1ncc(C(F)(F)F)c(Oc2cccc3c2C(=O)N(C)C3)n1", "test system": "human, plasma", "setting": "oral, 200 mg, multiple doses, once daily, patients", "endpoint": "CL/F", "result": "9.6 L/h"}
{"SMILES": "Cc1ccc(C(=O)N(CCCN)[C@@H](c2oc3cc(Cl)ccc3c(=O)c2Cc2ccccc2)C(C)C)cc1", "test system": "human, plasma", "setting": "intravenous, 4 mg/m², single dose, patients, infusion", "endpoint": "clearance", "result": "24.8 mL/min"}
{"SMILES": "COc1ccnc(-c2nc3ccccn3c2Nc2ccc(F)cc2)c1", "test": "metabolic stability", "test system": "rat, hepatocytes", "endpoint": "hepatocyte CLint", "result": "190 µL/min/10⁶ cells"}
{"SMILES": "CN(C(=O)n1cnc(-c2ccc[n+]([O-])c2)c1)C1CCCCC1", "tested on": "SLCO1B3", "test": "transporter uptake, inhibitor", "test system": "HEK293", "setting": "1 µg/mL", "endpoint": "inhibition", "result": "11%"}
{"SMILES": "C[C@H]1C[C@H]2[C@@H]3CCC4=CC(=O)C=C[C@]4(C)[C@@]3(Cl)[C@@H](O)C[C@]2(C)[C@@]1(O)C(=O)CO", "tested on": "SLCO1B3", "test": "transporter uptake, inhibitor", "endpoint": "pIC50", "result": 5.85}
{"SMILES": "Fc1ccc(Nc2c(Cn3cccn3)nc3ccccn23)cc1", "test": "metabolic stability", "test system": "rat, hepatocytes", "endpoint": "hepatocyte CLint", "result": "51 µL/min/10⁶ cells"}
{"SMILES": "CN(CCC(=O)O)C(=O)c1ccc2c(c1)CC[C@@H]1[C@@H]2CC[C@]2(C)C(c3cncc(F)c3)=CC[C@@H]12", "tested on": "SLCO1B3", "test": "transporter uptake, inhibitor", "endpoint": "pIC50", "result": 4.39}
{"SMILES": "Oc1ccc(-c2nc(N3CCC(c4ccccn4)C3)c3ccccc3n2)cc1 (centres unmarked)", "test": "metabolic stability", "test system": "human, liver microsomes", "endpoint": "microsomal CLint", "result": "99 µL/min/mg"}
{"SMILES": "COc1ccnc(-c2nc3ccccn3c2N(C)c2ccc(F)cc2)c1", "test": "metabolic stability", "test system": "rat, hepatocytes", "endpoint": "hepatocyte CLint", "result": "> 300 µL/min/10⁶ cells"}
{"SMILES": "O=C(O[C@H]1[C@@H]2C=CO[C@@H](O[C@@H]3O[C@H](CO)[C@@H](O)[C@H](O)[C@H]3O)[C@@H]2[C@@]2(CO)O[C@@H]12)c1ccc(O)cc1", "tested on": "SLCO1B3", "test": "transporter uptake, substrate", "test system": "HEK293", "setting": "5 min", "endpoint": "Km", "result": "502 µM"}
